ChEMBL document CHEMBL1158959, “Antitumor agents, 119. Kansuiphorins A and B, two novel antileukemic diterpene esters from Euphorbia kansui” (J Nat Prod, 1991)
Values after ≈ are worked out from the molar mass of the structure shown. Active and inactive are the calls of the source. No cut-off for these calls is given here.

Tests used:
A704 = experiment: Cytotoxicity against human A704 cells; type: functional, cell-based
EKVX = experiment: Cytotoxicity against human EKVX cells; type: functional, cell-based
NCI-H23 = experiment: Cytotoxicity against human H23 cells; type: functional, cell-based
P388 [1] = experiment: In vivo antileukemic activity in mouse P388 cells at 0.1 mg/kg relative to control; type: functional
Method in brief: (§1)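 In vivo P-388 lymphocytic leukemia model run by standard National Cancer Institute procedures; activity is reported as T/C (%), treated relative to control.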

RPMI-7951 = experiment: Cytotoxicity against human RPMI7951 cells; type: functional, cell-based
A498 = experiment: Cytotoxicity against human A498 cells; type: functional, cell-based
[2] = Cytotoxicity against human NCI-H322 cells; type: functional, cell-based
SNB-75 = experiment: Cytotoxicity against human SNB75 cells; type: functional, cell-based
H125 = experiment: Cytotoxicity against human H125 cells; type: functional, cell-based
K562 = experiment: Cytotoxicity against human K562 cells; type: functional, cell-based
HCC 2998 = experiment: Cytotoxicity against human HCC2998 cells; type: functional, cell-based
HL-60(TB) = experiment: Cytotoxicity against human HL-60(TB) cells; type: functional, cell-based
SK-MEL-2 = experiment: Cytotoxicity against human SK-MEL-2 cells; type: functional, cell-based
SK-MEL-5 = experiment: Cytotoxicity against human SK-MEL-5 cells; type: functional, cell-based
NCI-H69 = experiment: Cytotoxicity against human H69 cells; type: functional, cell-based
P388 [3] = experiment: Cytotoxicity against adriamycin-resistant mouse P388 cells; type: functional, cell-based
HOP-62 = experiment: Cytotoxicity against human HOP62 cells; type: functional, cell-based
NCI-H524 = experiment: Cytotoxicity against human NCI-H524 cells; type: functional, cell-based
SW-620 = experiment: Cytotoxicity against human SW620 cells; type: functional, cell-based
UO-31 = experiment: Cytotoxicity against human UO31 cells; type: functional, cell-based
MCF7 = experiment: Cytotoxicity against human MCF7 cells; type: functional, cell-based
NCI-H522 = experiment: Cytotoxicity against human NCI-H522 cells; type: functional, cell-based
NCI/ADR-RES = experiment: Cytotoxicity against human MCF7/ADR cells; type: functional, cell-based
NCI-H146 = experiment: Cytotoxicity against human NCI-H146 cells; type: functional, cell-based
U-251 = experiment: Cytotoxicity against human U251 cells; type: functional, cell-based
NCI-H82 = experiment: Cytotoxicity against human H82 cells; type: functional, cell-based
DLD-1 = experiment: Cytotoxicity against human DLD1 cells; type: functional, cell-based
SNB-19 = experiment: Cytotoxicity against human SNB19 cells; type: functional, cell-based
SNB44 = experiment: Cytotoxicity against human SNB44 cells; type: functional, cell-based
OVCAR-5 = experiment: Cytotoxicity against human OVCAR5 cells; type: functional, cell-based
Malme-3M = experiment: Cytotoxicity against human MALME-3M cells; type: functional, cell-based
MOLT-4 = experiment: Cytotoxicity against human MOLT4 cells; type: functional, cell-based
OVCAR-8 = experiment: Cytotoxicity against human OVCAR8 cells; type: functional, cell-based
SN12K1 = experiment: Cytotoxicity against human SN12K1 cells; type: functional, cell-based
P388 [4] = experiment: In vivo antileukemic activity in mouse P388 cells at 0.5 mg/kg relative to control; type: functional; method in brief: as §1

## CCCCCCCCCCCCCCCC(=O)OCC1=C[C@@H]2C(=O)[C@]3(C=C(C)[C@H](OC(=O)C(C)C(C)C)[C@@]3(O)[C@@H]1O)[C@H](C)C[C@]1(OC(=O)CCCCCCCCCCC)[C@H]2C1(C)C (stereo not given in full) [KANSUIPHORIN A]
A704
  IC50: 0.03 µg/mL (≈ 0.034 µM)
EKVX
  Activity: inactive
NCI-H23
  Activity: inactive
P388 [1]
  T/C: >=176%
RPMI-7951
  IC50: 0.05 µg/mL (≈ 0.0566 µM)
A498
  IC50: 0.02 µg/mL (≈ 0.0226 µM)
[2]
  IC50: 0.33 µg/mL (≈ 0.374 µM)
SNB-75
  Activity: inactive
H125
  Activity: inactive
K562
  IC50: 0.03 µg/mL (≈ 0.034 µM)
HCC 2998
  Activity: inactive
HL-60(TB)
  IC50: 0.03 µg/mL (≈ 0.034 µM)
SK-MEL-2
  Activity: inactive
SK-MEL-5
  IC50: 0.14 µg/mL (≈ 0.158 µM)
NCI-H69
  Activity: inactive
P388 [3]
  Activity: inactive
HOP-62
  IC50: 0.06 µg/mL (≈ 0.0679 µM)
NCI-H524
  Activity: inactive
SW-620
  IC50: 0.08 µg/mL (≈ 0.0906 µM)
UO-31
  Activity: inactive
MCF7
  Activity: inactive
NCI-H522
  Activity: inactive
NCI/ADR-RES
  Activity: inactive
NCI-H146
  Activity: inactive
U-251
  Activity: inactive
NCI-H82
  Activity: inactive
DLD-1
  Activity: inactive
SNB-19
  Activity: inactive
SNB44
  Activity: inactive
OVCAR-5
  Activity: inactive
Malme-3M
  IC50: 0.32 µg/mL (≈ 0.362 µM)
MOLT-4
  IC50: 0.13 µg/mL (≈ 0.147 µM)
OVCAR-8
  Activity: inactive
SN12K1
  IC50: 0.07 µg/mL (≈ 0.0792 µM)

## CCCCCCCCCCCCCCCC(=O)OC[C@@]12O[C@@H]1[C@@H]1C(=O)[C@]3(C=C(C)[C@H](OC(=O)C(C)C(C)C)[C@@]3(O)[C@@H]2O)[C@H](C)C[C@]2(OC(=O)CCCCCCCCCCC)[C@H]1C2(C)C (stereo not given in full) [KANSUIPHORIN B]
P388 [4]
  T/C: >=177%
